Measurements collected from several papers.
Lines come from different studies, so protocols differ.
Target: Protein kinase C delta type (PRKCD, Homo sapiens, UniProt Q05655)

| SMILES | read-out | mode | method | tested at | measurement | result |
| --- | --- | --- | --- | --- | --- | --- |
| Oc1cccc(-c2nc(N3CCOCC3)c3oc4ncccc4c3n2)c1 | cell-free assay |  |  | 0.5 µM | remaining signal | 96% |
| CCC(=O)N[C@H]1CC[C@@H](C(=O)N(C)c2ccc(-c3nc4ccccc4o3)cc2)C1 | cell-free assay |  | competition with immobilised ligand | 1 µM | remaining binding | 100% |
| CC(C)(C)c1nc(-c2cccc(NS(=O)(=O)c3c(F)cccc3F)c2F)c(-c2ccnc(N)n2)s1 | enzyme activity | inhibitor | radiometric | 1 µM | remaining activity | 119% |
| CCCOc1ccc(OC)c(F)c1C(=O)c1ccc(C(=O)N[C@@H]2CNC[C@H]2NC(=O)c2ccc3[nH]ncc3c2)cc1 | enzyme activity | inhibitor |  | 0.75 µM | remaining activity | 68% |
| Cn1cnc(Br)c1C1=CN(c2ncnc3[nH]cnc23)CCS1 | enzyme activity | inhibitor | radiometric | 2 µM | inhibition | 93.4% |
| Cc1ccc(C(=O)Nc2ccc(CN3CCN(C)CC3)c(C(F)(F)F)c2)cc1C#Cc1cnc2cccnn12 | enzyme activity |  |  | 23.5 nM | remaining activity | 64% |
| CNCc1ccccc1-c1csc([C@@H](C)Nc2nc(C)nc3cc(OC)c(OC)cc23)c1 | cell-free assay |  | competition with immobilised ligand | 1 µM | remaining binding | 98% |
| CC(C)(O)[C@H]1CC[C@H](Nc2ccc3ncc(-c4cccc(C(F)(F)F)c4)n3n2)CC1 | enzyme activity | inhibitor |  | 1 µM | remaining activity | 84.2% |
| Cc1cc(NC(=O)c2cccc3cc(-c4cccc5[nH]nc(N)c45)ccc23)ccc1F | enzyme activity | inhibitor |  | 0.1 µM | activity vs control | 108% |
| Cn1cncc1C1=CN(c2ncnc3[nH]cnc23)CCS1 | enzyme activity | inhibitor | radiometric | 50 nM | inhibition | 12.6% |
| Nc1ncnc2occ(-c3ccc(NC(=O)Nc4cc(C(F)(F)F)ccc4F)cc3)c12 | cell-free assay |  |  | 20 µM | remaining signal | 14% |
| N#Cc1ccc(Nc2ccc3[nH]c(=O)[nH]c3c2)c(Cl)c1 | cell-free assay |  | competition with immobilised ligand | 1 µM | remaining binding | 100% |
| Cc1ccc(NC(=O)c2ccc(C)c(C(F)(F)F)c2)cc1C#Cc1nn(C2CCC(O)CC2)c2ncnc(N)c12 (stereo not shown) | cell-free assay |  |  | 10 µM | remaining signal | 96% |
| CCN(CC)c1ccc(C2=NNC(=O)CC2C)cc1[N+](=O)[O-] (stereo not shown) | enzyme activity | inhibitor |  | 10 µM | remaining activity | 85% |
| C[C@@]1(Cc2ccc(C#N)cc2)C(=O)N(c2cc(Cl)cc(Cl)c2)c2ncc(C(=O)NC3(c4nc(C5CCC5)no4)CC3)n21 | cell-free assay |  | competition with immobilised ligand | 1 µM | remaining binding | 100% |
| COc1cc2ncnc(Nc3ccc(Oc4ccccc4)c(C)c3C)c2cc1OC | enzyme activity | inhibitor |  | 1 µM | inhibition | 23% |
| CCCS(=O)(=O)Nc1ccc(F)c(C(=O)c2c[nH]c3ncc(-c4ccc(Cl)cc4)cc23)c1F | enzyme activity | inhibitor |  | 1 µM | inhibition | < 20% |
| COCCOc1nc(-c2ccc(Cl)nc2)nc2c1CN(C(=O)c1ncn3ccccc13)CC2 | cell-free assay |  | competition with immobilised ligand | 0.1 µM | remaining binding | 100% |
| Cc1ccc(Nc2nccc(N(C)c3ccc4c(C)n(C)nc4c3)n2)cc1S(N)(=O)=O | enzyme activity |  |  | 0.5 µM | remaining activity | 106% |
| CSc1cccnc1N1CCN(Cc2nc3ccccc3[nH]2)CC1 | cell-free assay |  | competition with immobilised ligand | 1 µM | remaining binding | 100% |
| O=C1Nc2ccc(Cl)cc2C1=Cc1cc(Cl)c(O)c(Cl)c1 | cell-free assay |  |  | 0.5 µM | remaining signal | 86.7% |
| CC(=O)Nc1c(C(C)=O)c(=O)n(C)c2nc(-c3ccc(Cl)cc3Cl)c(-c3ccc(Cl)cc3)cc12 | cell-free assay |  | competition with immobilised ligand | 1 µM | remaining binding | 100% |
| Cc1ccc(C(=O)NCc2ccsc2)cc1C#Cc1cn(C(C)C)c2ncnc(N)c12 | enzyme activity | inhibitor |  | 1 µM | activity vs control | 90% |
| FC(F)(F)c1ccc2c(c1)nc(-c1cccnc1)n2C1CC1 | cell-free assay |  | competition with immobilised ligand | 1 µM | remaining binding | 100% |
| Cc1sc(C(=O)NC2COC2)cc1-n1cc(NC(=O)Nc2c(F)cccc2Cl)cn1 | enzyme activity | inhibitor |  | 10 µM | remaining activity | 98% |
